Data on 10 compounds can be found in ChEMBL document CHEMBL3244055, “Synthesis of mono- and bifunctional alpha-methylene lactone systems as potential tumor inhibitors” (1977).

Assay [1] concerns CCRF-CEM. Description: Growth inhibition of human CCRF-CEM cells after 48 hrs by cell culture assay. Conditions: read-out: ID50 (the source's name). It counts as functional. The method in brief: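 CCRF-CEM human lymphoblastic leukemia cells, which lack cystathionase and need exogenous L-cysteine, grown in culture with test lactone; growth inhibition expressed as ID50 (M).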

The test system of a further assay is CCRF-SLT. Description: Growth inhibition of human CCRF-SLT cells in presence of cystathionine. It counts as functional, cell-based. Summed up:
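Cystathionase-containing CCRF-SLT cell line, able to grow on cystathionine, cultured with test lactone in medium supplemented with cystathionine and, in parallel, without it; growth inhibition compared between the two media.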

The test system of assay [2] is CCRF-CEM. As to the kind of experiment: Growth inhibition of human CCRF-CEM cells after 48 hrs by cell culture assay in presence of 1 x 10^-4 M L-cysteine. It counts as functional. Conditions: read-out: ID50 (the source's name).

Structures are written as SMILES. Calls of active or inactive are those of the source. No cut-off for these calls is given here.

As for `C=C1C(=O)OC(C)(C)C1C` (stereo not drawn), the IC50 in the assay on CCRF-CEM [1] came out at 21000 nM. The “growth inhibition (GI)” value in the assay with CCRF-SLT was “Active”.
`C=C1C(=O)O[C@@H]2CC[C@@H](O)[C@H]12` (relative stereo): in the assay with CCRF-CEM [1], the IC50 is 2700 nM.
`C=C[C@]12CC[C@H]3C(=C)C(=O)O[C@@H]3[C@H]1C(=C)C(=O)OC2`: the IC50 in the assay with CCRF-CEM [2] came to 34 nM.
Regarding `C=C1C(=O)OC[C@H]2[C@H]3CC[C@@H](C3)[C@@H]12`, the IC50 in the assay on CCRF-CEM [1] stood at 7000 nM.
For `C=C[C@@]12COC(=O)C(=C)[C@@H]1[C@H]1OC(=O)C(=C)[C@@H]1[C@@H](O)C2` [VERNOLEPIN], the IC50 with CCRF-CEM [2] was found to be 430 nM.
As for `C=C(C(=O)OC)[C@H]1CCC[C@H]2C(=C)C(=O)O[C@H]12` (relative stereo), the IC50 in the assay on CCRF-CEM [1] came to 2100 nM.
For the compound `C=C1C(=O)O[C@H]2CCC[C@@H]1C2` (relative stereo), the IC50 in the assay on CCRF-CEM [1] was 16000 nM. Further, the “growth inhibition (GI)” value in the assay on CCRF-SLT is “Active”.
On the same counts, the results for `C=C1C(=O)O[C@@H]2CCC[C@@H](O)[C@H]12` (relative stereo) are 15000 nM and “Active”.
Consider `C=C1C(=O)OC[C@@]2(CC)CC[C@H]3C(=C)C(=O)O[C@@H]3[C@@H]12`, for which, in the assay with CCRF-CEM [2], the IC50 amounted to 34 nM.
With `C=C[C@]12CCCC[C@H]1C(=C)C(=O)OC2` (relative stereo), in the assay on CCRF-CEM [1], the IC50 is 680 nM.
